According to ChEMBL document CHEMBL1142277, “Toward a structure-based model of salvinorin A recognition of the kappa-opioid receptor” (J Med Chem, 2008):

Columns and labels:
Type in all cases: cell-based
[1] = Displacement of [3H]diprenorphine from chimeric rat mu opioid receptor (1-150)/kappa opioid receptor (142-227)/mu opioid receptor (234-398) expressed in HEK293 cells
Outline: (§1)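 Whole-cell binding: HEK-293 cells transiently transfected (calcium phosphate, 10–20 µg pcDNA) with wild-type, point-mutant or chimeric receptor, harvested 48–72 h later, washed and resuspended in 25 mM HEPES pH 7.4. Incubated with [3H]-diprenorphine, room temperature, 90 min. Separation by filtration on PEI-presoaked GF/C filters, scintillation counting. Nonspecific binding with 100 µM naloxone, norBNI or salvinorin A. Triplicates, nonlinear regression.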

[2] = Displacement of [3H]diprenorphine from chimeric rat mu opioid receptor (1-150)/kappa opioid receptor (142-380) expressed in HEK293 cells; outline: as §1
[3] = Displacement of [3H]diprenorphine from chimeric rat kappa opioid receptor (1-227)/mu opioid receptor (234-398) expressed in HEK293 cells; outline: as §1
[4] = biological target: Kappa-type opioid receptor (Rattus norvegicus, UniProt P34975, Y313A); experiment: Displacement of [3H]diprenorphine from rat kappa opioid receptor Y313A mutant expressed in HEK293 cells; outline: as §1
[5] = Displacement of [3H]diprenorphine from chimeric rat kappa opioid receptor (1-141)/mu opioid receptor (151-398) expressed in HEK293 cells; outline: as §1
[6] = Displacement of [3H]diprenorphine from chimeric rat mu opioid receptor (1-233)/kappa opioid receptor (228-380) expressed in HEK293 cells; outline: as §1
Mu-type opioid receptor [7] = biological target: Mu-type opioid receptor (Rattus norvegicus, UniProt P33535, W318A); experiment: Displacement of [3H]diprenorphine from rat mu opioid receptor W318A mutant expressed in HEK293 cells; outline: as §1
[8] = Displacement of [3H]diprenorphine from chimeric rat kappa opioid receptor (1-141)/mu opioid receptor (151-233)/kappa opioid receptor (228-380) expressed in HEK293 cells; outline: as §1
Mu-type opioid receptor [9] = biological target: Mu-type opioid receptor (Rattus norvegicus, UniProt P33535); experiment: Displacement of [3H]diprenorphine from rat mu opioid receptor expressed in HEK293 cells; outline: as §1
[10] = biological target: Kappa-type opioid receptor (Rattus norvegicus, UniProt P34975); experiment: Displacement of [3H]diprenorphine from rat kappa opioid receptor expressed in HEK293 cells; outline: as §1
[11] = Displacement of [3H]diprenorphine from chimeric rat kappa opioid receptor (1-227)/mouse delta opioid receptor (215-372) expressed in HEK293 cells; outline: as §1
[12] = Displacement of [3H]diprenorphine from chimeric rat kappa opioid receptor (1-141)/mouse delta opioid receptor (132-372) expressed in HEK293 cells; outline: as §1

Chain of Kappa-type opioid receptor (Rattus norvegicus, UniProt P34975) (P34975 whole entry): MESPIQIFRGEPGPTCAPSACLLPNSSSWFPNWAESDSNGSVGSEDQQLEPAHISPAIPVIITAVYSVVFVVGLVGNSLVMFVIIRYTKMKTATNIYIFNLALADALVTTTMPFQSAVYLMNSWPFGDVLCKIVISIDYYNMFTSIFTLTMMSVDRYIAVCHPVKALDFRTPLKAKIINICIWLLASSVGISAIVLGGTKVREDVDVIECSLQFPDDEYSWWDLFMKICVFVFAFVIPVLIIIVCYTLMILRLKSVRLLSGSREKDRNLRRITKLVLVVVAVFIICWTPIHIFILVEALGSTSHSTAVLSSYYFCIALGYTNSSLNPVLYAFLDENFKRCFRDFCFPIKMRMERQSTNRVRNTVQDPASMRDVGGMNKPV
Chain of Kappa-type opioid receptor (Rattus norvegicus, UniProt P34975, Y313A) (P34975 whole entry Y313A): as the sequence (P34975 whole entry) above, with Y313A counted along it
Chain of Mu-type opioid receptor (Rattus norvegicus, UniProt P33535, W318A) (P33535 whole entry W318A): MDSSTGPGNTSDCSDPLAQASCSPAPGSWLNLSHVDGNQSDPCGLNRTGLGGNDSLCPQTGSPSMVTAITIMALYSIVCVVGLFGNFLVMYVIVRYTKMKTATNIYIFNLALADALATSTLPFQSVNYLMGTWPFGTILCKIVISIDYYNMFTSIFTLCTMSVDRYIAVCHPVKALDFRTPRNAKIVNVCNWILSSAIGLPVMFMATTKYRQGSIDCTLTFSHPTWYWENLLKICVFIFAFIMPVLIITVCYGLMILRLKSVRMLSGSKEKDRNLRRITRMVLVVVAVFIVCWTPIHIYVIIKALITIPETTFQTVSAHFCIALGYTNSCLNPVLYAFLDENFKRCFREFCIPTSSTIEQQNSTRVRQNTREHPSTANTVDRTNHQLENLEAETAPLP
Chain of Mu-type opioid receptor (Rattus norvegicus, UniProt P33535) (P33535 whole entry): as the sequence (P33535 whole entry W318A) above, with A318W counted along it

| SMILES | Ki [1] [nM] | Ki [2] [nM] | Ki [3] [nM] | Ki [4] [nM] | Ki [5] [nM] | Ki [6] [nM] | Ki (Mu-type opioid receptor [7]) [nM] | Ki [8] [nM] | Ki (Mu-type opioid receptor [9]) [nM] | Ki [10] [nM] | Ki [11] [nM] | Ki [12] [nM] |
| --- | --- | --- | --- | --- | --- | --- | --- | --- | --- | --- | --- | --- |
| COC(=O)[C@@H]1C[C@H](C(=O)c2ccccc2)C(=O)[C@H]2[C@@]1(C)CC[C@H]1C(=O)O[C@H](c3ccoc3)C[C@]21C | 615 | 4110 | 9400 | 3870 | 1610 | 2310 | 426 | 8320 | 245 | 1380 | 450 | > 10000 |
| COC(=O)[C@@H]1C[C@H](OC(C)=O)C(=O)[C@H]2[C@@]1(C)CC[C@H]1C(=O)O[C@H](c3ccoc3)C[C@]21C [SALVINORIN A] | 458 |  |  |  |  |  |  | 522 |  |  |  |  |
